Where “and” joins values, the source holds several entries; their conditions need not be identical. Identical values can stand only once. Entries after “also recorded” stand apart in the source; their conditions may differ.
Legend:
[1] = tested on: Dd2 drug-resistant strain of P. falciparum; assay: Antimalarial bioassay: 72 h in vitro parasite growth assay, SYBR Green I; assay type: cell-based, Plasmodium falciparum; settings: for Antiplasmodial activity (in words): Dd2 drug-resistant strain of P. falciparum; for Concentration at which compound was inactive in antimalarial assay: Dd2 strain, inactive at this (highest tested) dose
Method in brief: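 Ring-stage Dd2 cultures (1% hematocrit, 1% parasitaemia) were grown for 72 h with increasing test compound concentrations at 37 °C in a humidified chamber under low oxygen (5.06% CO2, 4.99% O2, 89.95% N2). Viability was measured by SYBR Green I DNA quantitation. IC50 came from nonlinear regression as the mean of three independent determinations in duplicate, ± S.E.M. Artemisinin served as positive control.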

[2] = tested on: HEK293 (Human Embryonic Kidney) cells; assay: In vitro cytotoxicity against HEK293 cells; assay type: cell-based; settings: 24 h
[3] = tested on: 3D7 strain of P. falciparum; settings: chloroquine-sensitive strain; cited from earlier work

C[C@H]1[C@H](C)CC[C@]2(C(=O)O)CC[C@]3(C)C(=CC[C@@H]4[C@@]5(C)CC[C@H](O)C(C)(C)[C@@H]5CC[C@]43C)[C@H]12 [Compound 5, ursolic acid]
Antiplasmodial activity (in words) [1]: inactive
Concentration at which compound was inactive in antimalarial assay [1]: 40 µM

CCCCCC(=O)c1c(O)cc(O)c2c1OC1=C(C(=O)C(C)(C)C(=O)C1(C)C)C2CC(C)C (racemic) [Compound 1, (±)-4,9-dihydro-6,8-dihydroxy-2,2,4,4-tetramethyl-5-hexanoyl-9-isobutyl-1H-xanthene-1,3(2H)-dione]
Antiplasmodial activity (in words) [1]: strong antiplasmodial activity; also recorded: strong antimalarial activity
Concentration up to which no inhibition/toxicity to HEK cells was detected [2]: 3.125 µM

CCCCCC(=O)c1c(O)cc(O)cc1O [Compound 6, 1-(2,4,6-trihydroxyphenyl)-1-hexanone]
Antiplasmodial activity (in words) [1]: inactive
Concentration at which compound was inactive in antimalarial assay [1]: 90 µM and 80 µM

C=C(C)[C@@H]1CC[C@]2(C(=O)O)CC[C@]3(C)[C@H](CC[C@@H]4[C@@]5(C)CC[C@H](O)C(C)(C)[C@@H]5CC[C@]43C)[C@@H]12 [Compound 3, betulinic acid]
Antiplasmodial activity (in words) ([1]; listed as Betulinic acid (3)): moderate inhibitory effect
Inhibition of 3D7 strain of P. falciparum (in words) [3]: inhibit

CC(C)=CCCC1=CCC2(C(=O)C(C)(C)C(=O)C(C)(C)C2=O)C(CC(C)C)C1 (racemic) [Compound 2, (±)-2,2,4,4-tetramethyl-11-isobutyl-9-(4-methyl-3-penten-1-yl)-spiro[5.5]undec-8-ene-1,3,5-trione]
Antiplasmodial activity (in words) [1]: moderate antiplasmodial activity
Concentration up to which no inhibition/toxicity to HEK cells was detected [2]: 100 µM

From paper PMC4860949 (Bioorganic & medicinal chemistry, 2016)
